Read-outs that look alike come from different tables or passages of the source. Marks after values point to notes of the source that are not given here. Blank lines part the entries; values can stand above or below the molecule they belong to.
Legend:
[1] = system: Japanese patients with T2DM; test: Adverse events; format: in vivo, human
[2] = 24-h urinary excretion rate of unchanged canagliflozin; format: in vivo, human; settings: for Urinary excretion rate: mean (SD)
Method in brief: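 Urine was collected 0–24 h on Days 1 and 16 during once-daily dosing at 25, 100, 200 or 400 mg, given on Day 1 and Days 3–16 between 8:00 and 9:00 a.m. A standardized breakfast followed within 10 min. Unchanged drug was measured by solid-phase extraction and HPLC-MS/MS with a 13C6-labelled internal standard. The validated range was 1–2000 ng/mL.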

[3] = system: Japanese patients with T2DM; test: Volume-related safety; format: in vivo, human
Method in brief: (§1)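 Volume-related safety was followed as changes from baseline in blood and urinary laboratory parameters: urine volume, sodium excretion, urine and serum osmolality, and hematocrit. Vital signs covered blood pressure, pulse rate and body temperature. Patients received 25–400 mg QD or placebo on Day 1 and Days 3–16 with standardized meals. Urine was collected in timed intervals or 0–24 h pools.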

[4] = system: Japanese patients with T2DM; test: Urinary electrolyte excretion in 24 hours; format: in vivo, human
Method in brief: as §1

[5] = system: Japanese patients with T2DM; test: Renal threshold for glucose excretion; format: in vivo, human; settings: Days 1 and 16, versus baseline Day 0
Method in brief: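 RTG was calculated post hoc for Days 0, 1 and 16 from measured plasma glucose, UGE and estimated glomerular filtration rate. Day 0 was a single-blind placebo baseline after an overnight fast; standardized meals were given at about 0, 4.5 and 10.5 h post-dose.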

[6] = system: Japanese patients with T2DM; test: Urinary glucose excretion; format: in vivo, human; settings: for mean change from baseline in UGE0–24h: Day 1
Method in brief: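 Urine was collected in timed intervals (0–2 through 13–24 h) on Days 0, 1 and 16, and as 0–24 h pools on Days 2–6, 15, 17 and 18. Dosing was 25–400 mg or placebo QD on Day 1 and Days 3–16. Change from the Day 0 single-blind placebo baseline was determined on each collection day.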

[7] = format: in vivo, human; settings: for AR (accumulation ratio): AUC0–24h Day 16 / AUC0–24h Day 1, mean (SD)
Method in brief: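 Patients received 25–400 mg QD or placebo on Day 1 and Days 3–16, fasted overnight, with a standardized breakfast within 10 min. Venous blood was drawn at 0, 0.5, 1, 1.5, 2, 3, 4, 6, 8 and 12 h on Days 1 and 16, and before breakfast on Days 2, 17 and 18. Drug was measured by HPLC-MS/MS, range 1–2000 ng/mL. AR = AUC0–24h Day 16/Day 1; linearity factor = AUC0–24h Day 16/AUC0–∞ Day 1.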

[8] = cited from earlier work
[9] = canagliflozin groups pooled, 2 cases in 2 of 51 patients
[10] = 25 mg QD repeated dose, Day 16, mean (SD), n = 12
[11] = 25 mg single dose, Day 1, mean (SD), n = 12
[12] = 100 mg QD repeated dose, Day 16, mean (SD), n = 12
[13] = 100 mg single dose, Day 1, mean (SD), n = 12
[14] = 200 mg QD repeated dose, Day 16, mean (SD), n = 14
[15] = 200 mg single dose, Day 1, mean (SD), n = 14
[16] = 400 mg QD repeated dose, Day 16, mean (SD), n = 13
[17] = 400 mg single dose, Day 1, mean (SD), n = 13

- Urinary excretion rate ([2]; 25 mg QD repeated dose, Day 16, 0–24 h, n = 12): 0.599 (0.183) %
- Urinary excretion rate ([2]; 25 mg single dose, Day 1, 0–24 h, n = 12): 0.387 (0.070) %
- Urinary excretion rate ([2]; 100 mg QD repeated dose, Day 16, 0–24 h, n = 12): 0.641 (0.204) %
- Urinary excretion rate ([2]; 100 mg single dose, Day 1, 0–24 h, n = 12): 0.384 (0.084) %
- Urinary excretion rate ([2]; 200 mg QD repeated dose, Day 16, 0–24 h, n = 14): 0.614 (0.195) %
- Urinary excretion rate ([2]; 200 mg single dose, Day 1, 0–24 h, n = 14): 0.424 (0.107) %
- Urinary excretion rate ([2]; 400 mg QD repeated dose, Day 16, 0–24 h, n = 13): 0.495 (0.153) %
- Urinary excretion rate ([2]; 400 mg single dose, Day 1, 0–24 h, n = 13): 0.385 (0.097) %
- 24-h urinary excretion rate of unchanged canagliflozin ([2]; Day 1, means at each dose): approximately 0.4%
- 24-h urinary excretion rate of unchanged canagliflozin ([2]; Day 16, means at each dose): 0.5–0.6%
- urinary sodium excretion ([4]; Day 1, reversed within a week): transient nominal increase
- urinary excretion of electrolytes (potassium, chloride, calcium, magnesium, inorganic phosphorus) ([4]; canagliflozin-treated groups compared with the placebo group): No remarkable changes were observed
- AUC0–24h [7, 10]: 1556 (387) ng·h/mL
- C max [7, 10]: 263 (91) ng/mL
- t 1/2 [7, 10]: 14.21 (7.46) h
- t max ([7]; 25 mg QD repeated dose, Day 16, median [min–max], n = 12): 1.0 [1.0–3.0] h
- AUC0–24h [7, 11]: 1295 (240) ng·h/mL
- C max [7, 11]: 248 (55) ng/mL
- t 1/2 [7, 11]: 10.70 (1.76) h
- t max ([7]; 25 mg single dose, Day 1, median [min–max], n = 12): 1.0 [1.0–2.0] h
- AR (accumulation ratio) ([7]; 25 mg, n = 12): 1.19 (0.12)
- AUC0–24h [7, 12]: 6635 (1367) ng·h/mL
- C max [7, 12]: 1136 (330) ng/mL
- t 1/2 [7, 12]: 11.81 (3.22) h
- t max ([7]; 100 mg QD repeated dose, Day 16, median [min–max], n = 12): 1.0 [1.0–1.5] h
- AUC0–24h [7, 13]: 5468 (899) ng·h/mL
- C max [7, 13]: 1126 (228) ng/mL
- t 1/2 [7, 13]: 10.22 (1.89) h
- t max ([7]; 100 mg single dose, Day 1, median [min–max], n = 12): 1.0 [1.0–1.5] h
- AR (accumulation ratio) ([7]; 100 mg, n = 12): 1.21 (0.12)
- t 1/2 ([7]; 200 mg QD repeated dose, Day 16, mean (SD), n = 13): 16.16 (5.87)^c h
- AUC0–24h [7, 14]: 16,716 (5464) ng·h/mL
- C max [7, 14]: 2688 (805) ng/mL
- t max ([7]; 200 mg QD repeated dose, Day 16, median [min–max], n = 14): 1.3 [1.0–1.5] h
- AUC0–24h [7, 15]: 11,991 (3042) ng·h/mL
- C max [7, 15]: 2304 (539) ng/mL
- t 1/2 [7, 15]: 13.26 (4.96) h
- t max ([7]; 200 mg single dose, Day 1, median [min–max], n = 14): 1.0 [1.0–1.5] h
- AR (accumulation ratio) ([7]; 200 mg, n = 14): 1.38 (0.17)
- t 1/2 ([7]; 400 mg QD repeated dose, Day 16, mean (SD), n = 12): 15.76 (5.56)^d h
- AUC0–24h [7, 16]: 30,766 (7916) ng·h/mL
- C max [7, 16]: 5236 (1123) ng/mL
- t max ([7]; 400 mg QD repeated dose, Day 16, median [min–max], n = 13): 1.0 [1.0–1.5] h
- AUC0–24h [7, 17]: 21,836 (4983) ng·h/mL
- C max [7, 17]: 5028 (1733) ng/mL
- t 1/2 [7, 17]: 12.15 (2.34) h
- t max ([7]; 400 mg single dose, Day 1, median [min–max], n = 13): 1.0 [1.0–3.0] h
- AR (accumulation ratio) ([7]; 400 mg, n = 13): 1.42 (0.29)
- mean accumulation ratios (ARs) ([7]; AUC0–24h Day 16 / AUC0–24h Day 1, across doses 25–400 mg): 1.19–1.42
- linearity factors ([7]; AUC0–24h Day 16 / AUC0–∞ Day 1, any dose (25, 100, 200, 400 mg)): ~1
- elimination half-life (t 1/2) ([7]; Day 1, across doses 25–400 mg): 10.22 to 13.26 h
- elimination half-life (t 1/2) ([7]; Day 16, across doses 25–400 mg): 11.81 to 16.16 h
- t max ([7]; Day 16, across doses 25–400 mg): 1.0 to 1.3 h
- plasma concentration reaches steady state ([7]; repeated QD dosing from Day 3, all doses): ≤ 7 days
SMILES: Cc1ccc([C@@H]2O[C@H](CO)[C@@H](O)[C@H](O)[C@H]2O)cc1Cc1ccc(-c2ccc(F)cc2)s1 [Canagliflozin]
- nasopharyngitis, patients with AE ([1]; canagliflozin groups pooled, 1 case in 1 of 51 patients): 2.0%
- dizziness, patients with AE [1, 9]: 3.9%
- toothache, patients with AE [1, 9]: 3.9%
- urine ketone body present, patients with AE ([1]; canagliflozin groups pooled, 3 cases in 3 of 51 patients): 5.9%
- anemia, patients with AE ([1]; canagliflozin groups pooled, 4 cases in 4 of 51 patients): 7.8%
- diarrhea, patients with AE ([1]; canagliflozin groups pooled, 6 cases in 5 of 51 patients): 9.8%
- occult blood positive, patients with AE ([1]; canagliflozin groups pooled, 14 cases in 12 of 51 patients): 23.5%
- urinary ketones observed ([1]; canagliflozin-treated groups, all mild): 3 patients
- urinary ketones observed ([1]; dose of 200 mg): 2 cases
- urinary ketones observed ([1]; dose of 400 mg): 1 case
- tolerability ([1]; short-term study, patients with T2DM, 25–400 mg): well tolerated
- AEs related to skin disorders ([1]; whole study): not observed
- 24-h urine volume ([3]; Day 1, canagliflozin groups): slightly increased
- change in urine osmolality over time from baseline ([3]; Day 1, canagliflozin-treated groups): trend toward an increase
- pulse rate and incidence of orthostatic hypotension ([3]; data not shown): No increases were observed
- hematocrit level ([3]; during the study period): remained unchanged
- serum osmolality ([3]; during the treatment period): maintained constant
- mean systolic and diastolic blood pressures ([3]; groups that received ≥100 mg): tended to decrease
- RTG0–24h [5]: decreased
- UGE after the last administration ([6]; 24–48 and 48–72 h after the last administration, ≥100 mg): increase in UGE was detected
- mean change from baseline in UGE0–24h ([6]; 25-mg group): approximately 60 g/day
- mean change from baseline in UGE0–24h ([6]; 100–400-mg groups): 80 to 110 g/day

SMILES: NS(=O)(=O)c1cc2c(cc1Cl)N=CNS2(=O)=O [chlorothiazide]
- persistence of diuretic effects [8]: about 1 week

From PMC4569680 (Advances in Therapy, 2015)
